ChEMBL document CHEMBL1139439, “Folate-synthesizing enzyme system as target for development of inhibitors and inhibitor combinations against Candida albicans-synthesis and biological activity of new 2,4-diaminopyrimidines and 4'-substituted 4-aminodiphenyl sulfones” (J Med Chem, 2004)

Assays:
Dihydrofolate reductase [1] = biological target: T1, Dihydrofolate reductase (Candida albicans, UniProt P22906); test: Inhibitory activity against cell free dihydrofolate reductase (DHFR) from Candida albicans; conditions: for IC50: read-out: I50
T1 sequence (P22906 whole entry): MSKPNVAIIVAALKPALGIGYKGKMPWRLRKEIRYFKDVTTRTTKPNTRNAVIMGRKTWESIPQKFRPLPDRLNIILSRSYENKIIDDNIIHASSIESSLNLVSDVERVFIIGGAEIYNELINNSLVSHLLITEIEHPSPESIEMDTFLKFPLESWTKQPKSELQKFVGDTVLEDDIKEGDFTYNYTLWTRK

Dihydrofolate reductase [2] = biological target: T2, Dihydrofolate reductase (Rattus norvegicus, UniProt Q920D2); test: Inhibitory activity against cell free dihydrofolate reductase (DHFR) from rat; conditions: for IC50: read-out: I50
T2 sequence (Q920D2 whole entry): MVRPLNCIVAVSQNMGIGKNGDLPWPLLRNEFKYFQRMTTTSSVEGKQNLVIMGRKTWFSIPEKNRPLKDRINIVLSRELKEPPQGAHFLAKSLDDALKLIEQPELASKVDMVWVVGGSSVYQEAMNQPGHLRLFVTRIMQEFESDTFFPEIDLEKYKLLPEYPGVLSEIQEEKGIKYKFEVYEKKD

[3] = Inhibitory activity against dihydropteroic acid synthase (SYN) from Escherichia coli; conditions: read-out: I50
[4] = Inhibitory activity against dihydropteroic acid synthase (SYN) from Mycobacterium lufu (DDS sensitive); conditions: read-out: I50
[5] = Inhibitory activity against dihydropteroic acid synthase (SYN) from candida albicans; conditions: read-out: I50
Outline: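 Partially purified SYN extract was prepared from C. albicans ATCC 11651 and incubated with sulfones at pH 8.4. Periodic samples were quenched with trichloroacetic acid, and folate formed was quantified by bioassay with folate-requiring Streptococcus faecium. I50 is the concentration giving a 50% decrease in dihydropteroic acid production versus the uninhibited control.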

[6] = Inhibitory activity against dihydropteroic acid synthase (SYN) from Mycobacterium lufu (DDS resistant); conditions: read-out: I50

IC50 (Dihydrofolate reductase [1])	IC50 (Dihydrofolate reductase [2])	SMILES	further results
84.8 µM	–	Nc1ncc(NCc2ccc(Cl)c(Cl)c2)c(N)n1	I50 (Dihydrofolate reductase [2]): > 350 uM l-1
6.63 µM	71.5 µM	Nc1ncc(NCc2ccccc2Cl)c(N)n1	–
0.078 µM	6.07 µM	Nc1ncc(OCc2ccc(OCCCCN3C(=O)c4ccccc4C3=O)cc2)c(N)n1	–
1.24 µM	10.1 µM	Nc1ncc(OCc2ccccc2)c(N)n1	–
0.435 µM	4.43 µM	Cc1ccc(S(=O)(=O)NCCCOc2ccc(COc3cnc(N)nc3N)cc2)cc1	–
0.73 µM	3.53 µM	Nc1ncc(OCc2ccccc2Cl)c(N)n1	–
52.3 µM	–	COc1ccc(CNc2cnc(N)nc2N)cc1	I50 (Dihydrofolate reductase [2]): 146.2 uM l-1
2.81 µM	39.4 µM	Nc1ncc(OCc2ccc(OCc3ccccc3)cc2)c(N)n1	–
59.4 µM	–	Nc1ncc(CNc2ccccc2)c(N)n1	I50 (Dihydrofolate reductase [2]): 133.1 uM l-1
6.13 µM	58.3 µM	COc1cc(COc2cnc(N)nc2N)ccc1OCCCc1ccccc1	–
1.85 µM	3.36 µM	Cc1nc(N)nc(N)c1Cc1ccccc1	–
4.77 µM	61.2 µM	Nc1ncc(Cc2ccc3ccccc3c2)c(N)n1	–
1.34 µM	4.58 µM	Cc1nc(N)nc(N)c1OCc1ccc(Cl)c(Cl)c1	–
3.72 µM	56.7 µM	Nc1ncc(OCc2ccc(Cl)c(Cl)c2)c(N)n1	–
5.72 µM	–	Nc1ncc(/C=C/c2ccccc2)c(N)n1	I50 (Dihydrofolate reductase [2]): 130.6 uM l-1
53.5 µM	29.4 µM	Nc1ncc(Cc2cccc3ccccc23)c(N)n1	–
0.047 µM	3.64 µM	Nc1ncc(Cc2ccc(OCCCCN3C(=O)c4ccccc4C3=O)cc2)c(N)n1	–
23.8 µM	–	CC(C)(C)c1ccc(COc2cnc(N)nc2N)cc1	I50 (Dihydrofolate reductase [2]): 106 uM l-1
0.581 µM	1.72 µM	Cc1ccc(S(=O)(=O)NCCCCOc2ccc(Cc3cnc(N)nc3N)cc2)cc1	–
35.4 µM	–	COc1ccc(CCc2cnc(N)nc2N)cc1OC	I50 (Dihydrofolate reductase [2]): 315.3 uM l-1

IC50 (Dihydrofolate reductase [1])	IC50 (Dihydrofolate reductase [2])	SMILES	further results
9.9 µM	0.82 µM	Cc1nc(N)nc(N)c1CCCc1ccccc1	–
0.619 µM	15.7 µM	Nc1ncc(OCc2ccc(OCCCN3C(=O)c4ccccc4C3=O)cc2)c(N)n1	–
–	–	Nc1ccc(S(=O)(=O)c2ccc(C(=O)O)cc2)cc1	IC50 [3]: 74.2 µM; IC50 [4]: 3.6 µM; IC50 [5]: 2.78 µM; IC50 [6]: 3.17 µM
0.97 µM	–	COc1cc(Cc2cnc(N)nc2N)cc(OC)c1OCCCNc1ccc(N(C)C)cc1	–
–	–	Nc1ccc(S(=O)(=O)c2ccc(Cl)cc2)cc1	IC50 [4]: 13 µM; IC50 [5]: 14.3 µM; IC50 [6]: 18.7 µM
90.5 µM	–	Nc1ncc(Cc2ccccc2)c(N)n1	I50 (Dihydrofolate reductase [2]): 115.3 uM l-1
16.1 µM	71.3 µM	Nc1ncc(NCc2ccc3ccccc3c2)c(N)n1	–
–	–	COC(=O)CNc1ccc(S(=O)(=O)c2ccc(N)cc2)cc1	IC50 [3]: 101 µM; IC50 [4]: 2.24 µM; IC50 [5]: 1.33 µM; IC50 [6]: 2.63 µM
3.1 µM	2.57 µM	Nc1ncc(OCc2c(Cl)cccc2Cl)c(N)n1	–
–	–	COc1ccc(CNc2cnc(N)nc2N)cc1OC	I50 (Dihydrofolate reductase [1]): 125.8 uM l-1; I50 (Dihydrofolate reductase [2]): 197.3 uM l-1
0.538 µM	4.53 µM	COc1cc(COc2cnc(N)nc2N)ccc1OCCCNS(=O)(=O)c1ccc(C)cc1	–
13.9 µM	49.8 µM	Nc1ncc(NCc2cccc(Cl)c2)c(N)n1	–
26.1 µM	99.7 µM	COc1ccc(COc2cnc(N)nc2N)cc1	–
3.37 µM	39.9 µM	Nc1ncc(CCc2ccccc2)c(N)n1	–
–	–	COc1ccc(S(=O)(=O)c2ccc(N)cc2)cc1	IC50 [3]: 128 µM; IC50 [4]: 7.55 µM; IC50 [5]: 9.05 µM; IC50 [6]: 9.33 µM
4.2 µM	12.8 µM	Cc1nc(N)nc(N)c1CCc1ccccc1	–
0.49 µM	2.82 µM	Nc1ncc(OCc2ccc(Br)c3ccccc23)c(N)n1	–
1.39 µM	5.9 µM	Nc1ncc(NCc2cccc3ccccc23)c(N)n1	–
30.9 µM	–	Nc1ncc(CSc2ccc3ccccc3c2)c(N)n1	I50 (Dihydrofolate reductase [2]): 110.6 uM l-1
